Experiments:
Aspergillus fumigatus [1] = assay: Antimicrobial activity against Aspergillus fumigatus ATCC 90906 by alamar blue assay; format: functional, organism-based
How it was run: (§1)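 Modified CLSI broth microdilution. DMSO stocks were serially diluted in saline and run in duplicate. Inoculum was set by the 0.5 McFarland standard in YM broth for MIC, or in RPMI-1640 + 5% Alamar Blue for IC50. The top final concentration was 20 μg/mL. Fluorescence (544ex/590em) was read before and after incubation. IC50 was taken from % growth versus concentration; MIC was read visually as no blue-to-pink change.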

Aspergillus fumigatus [2] = assay: Antimicrobial activity against Aspergillus fumigatus ATCC 90906 by CLSI method; format: functional; how it was run: as §1
Candida albicans [3] = assay: Antimicrobial activity against Candida albicans ATCC 90028 by CLSI method; format: functional
How it was run: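 C. albicans inoculum was made to the 0.5 McFarland standard in Sabouraud dextrose broth or RPMI 1640. Samples came from DMSO stocks serially diluted in saline, in duplicate, starting at a final 20 μg/mL. Plates were read at OD 630 nm before and after incubation. IC50 came from the % growth versus concentration plot; MIC was the lowest concentration with no visible growth. Included: growth, solvent and blank controls, plus amphotericin B.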

Cryptococcus neoformans [4] = assay: Antimicrobial activity against Cryptococcus neoformans ATCC 90113 by CLSI method; format: functional
How it was run: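 C. neoformans in Sabouraud dextrose broth, inoculum per the 0.5 McFarland standard. Saline serial dilutions of DMSO samples were tested in duplicate, with a final top concentration of 20 μg/mL. OD 630 nm was read before and after incubation. IC50 was derived from % growth versus concentration. MIC was judged visually as the lowest concentration with no detectable growth. Amphotericin B served as the drug control.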

Vero = assay: Cytotoxicity against african green monkey Vero cells at 10 ug/ml after 48 hrs by neutral red assay; format: cell-based; conditions: chlorocebus sabaeus
How it was run: (§2)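 VERO kidney cells were seeded at 25,000 cells/well and incubated 24 h. Samples were added up to 10 μg/mL and incubated a further 48 h. Viable cells were counted by neutral red uptake. IC50 came from growth-inhibition dose curves. Doxorubicin was the positive control and DMSO the vehicle control.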

Candida albicans [5] = assay: Antimicrobial activity against Candida albicans ATCC 90028 by alamar blue assay; format: functional, organism-based
Cryptococcus neoformans [6] = assay: Antimicrobial activity against Cryptococcus neoformans ATCC 90113 by alamar blue assay; format: functional, organism-based
[7] = Selectivity index, ratio of TC50 for african green monkey Vero cells to IC50 for Cryptococcus neoformans ATCC 90113; format: toxicity, cell-based; conditions: read-out: Selectivity Index
Pichia kudriavzevii [8] = assay: Antimicrobial activity against Candida krusei ATCC 6258 by CLSI method; format: functional
How it was run: (§3)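 Modified CLSI microdilution. DMSO samples were serially diluted in saline and tested in duplicate against inoculum adjusted by the 0.5 McFarland standard. The final test range started at 20 μg/mL. Plates were read before and after incubation. IC50 came from % growth versus concentration; MIC was the lowest concentration without visible growth. Growth, solvent, blank and amphotericin B controls were on each plate.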

Pichia kudriavzevii [9] = assay: Antimicrobial activity against Candida krusei ATCC 6258 by alamar blue assay; format: functional, organism-based
Nakaseomyces glabratus [10] = assay: Antimicrobial activity against Candida glabrata ATCC 90030 by CLSI method; format: functional; how it was run: as §3
Nakaseomyces glabratus [11] = assay: Antimicrobial activity against Candida glabrata ATCC 90030 by alamar blue assay; format: functional, organism-based
[12] = Cytotoxicity against african green monkey Vero cells after 48 hrs by neutral red assay; format: cell-based; conditions: chlorocebus sabaeus, read-out: TC50; how it was run: as §2

Structure (SMILES) | IC50 (Aspergillus fumigatus [1]) [µg/mL] | MFC (Aspergillus fumigatus [2]) [µg/mL] | MIC (Aspergillus fumigatus [2]) [µg/mL] | MFC (Candida albicans [3]) [µg/mL] | MIC (Candida albicans [3]) [µg/mL] | MFC (Cryptococcus neoformans [4]) [µg/mL] | MIC (Cryptococcus neoformans [4]) [µg/mL] | Activity (Vero) | IC50 (Candida albicans [5]) [µg/mL] | IC50 (Cryptococcus neoformans [6]) [µg/mL] | selectivity ratio [7] | MFC (Pichia kudriavzevii [8]) [µg/mL] | MIC (Pichia kudriavzevii [8]) [µg/mL] | IC50 (Pichia kudriavzevii [9]) [µg/mL] | MFC (Nakaseomyces glabratus [10]) [µg/mL] | MIC (Nakaseomyces glabratus [10]) [µg/mL] | IC50 (Nakaseomyces glabratus [11]) [µg/mL] | CC50 at 48 h [12] [µg/mL]
Fc1ccccc1Sc1cc2ccccc2[n+](CCCCCc2ccccc2)c1.[I-] | 9 | > 20 | 20 | > 20 | > 20 | > 20 | 20 | Non-toxic | > 20 | 9.5 |  |  |  |  |  |  |  | 
FC(F)(F)c1ccccc1Sc1cc2ccccc2[n+](CCCCCC2CCCCC2)c1.[I-] | 1.8 | 5 | 5 | 2.5 | 2.5 | 1.3 | 0.6 | Non-toxic | 1.1 | 0.3 | > 33 | 1.3 | 1.3 | 1.1 | 10 | 5 | 3 | 
Fc1ccc(Sc2cc3ccccc3[n+](CCCCCc3ccccc3)c2)cc1.[I-] | 9 | > 20 | 20 | > 20 | > 20 | > 20 | 20 | Non-toxic | > 20 | 15 |  |  |  |  |  |  |  | 
Cc1ccccc1Sc1cc2ccccc2[n+](CCCCCc2ccccc2)c1.[I-] | > 20 | > 20 | > 20 | > 20 | > 20 | 20 | 5 | Non-toxic | > 20 | 4 |  |  |  |  |  |  |  | 
Fc1cccc(Sc2cc3ccccc3[n+](CCCCCc3ccccc3)c2)c1.[I-] | 5 | > 20 | 20 | > 20 | > 20 | > 20 | 10 | Non-toxic | > 20 | 7 |  |  |  |  |  |  |  | 
COc1cccc(Sc2cc3ccccc3[n+](CCCCCC3CCCCC3)c2)c1.[I-] | 5.5 | 20 | 10 | 10 | 5 | 2.5 | 0.6 |  | 2.7 | 0.4 | 11 | 1.3 | 1.3 | 0.6 | > 20 | 20 | 16 | 4.5
N#Cc1ccccc1Sc1cc2ccccc2[n+](CCCCCC2CCCCC2)c1.[I-] | 5 | 20 | 19 | 10 | 10 | 10 | 1.3 |  | 3.3 | 1.1 | 9.1 | 5 | 2.5 | 0.7 | 20 | 20 | 12 | 10
FC(F)(F)c1ccccc1Sc1cc2ccccc2[n+](CCCCCc2ccccc2)c1.[I-] | 6.9 | > 20 | > 20 | > 20 | > 20 | 10 | 5 | Non-toxic | 12 | 2.2 |  |  |  |  |  |  |  | 
Oc1ccccc1Sc1cc2ccccc2[n+](CCCCCC2CCCCC2)c1.[I-] | 3.9 | > 20 | 10 | 20 | 10 | 1.3 | 1.3 |  | 4.7 | 1 | 9.3 | 10 | 10 | 4.4 | > 20 | 20 | 12 | 9.3
Brc1ccc(Sc2cc3ccccc3[n+](CCCCCc3ccccc3)c2)cc1.[I-] | 3.5 | > 20 | 10 | > 20 | 20 | 10 | 10 | Non-toxic | 8.5 | 2 |  |  |  |  |  |  |  | 
FC(F)(F)c1cccc(Sc2cc3ccccc3[n+](CCCCCc3ccccc3)c2)c1.[I-] | 17 | > 20 | > 20 | > 20 | > 20 | 10 | 5 | Non-toxic | 14 | 2.1 |  |  |  |  |  |  |  | 
Cc1ccccc1Sc1cc2ccccc2[n+](CCCCCC2CCCCC2)c1.[I-] | 4.8 | > 20 | 10 | 10 | 5 | 1.3 | 0.6 |  | 1.7 | 0.3 | 13 | 1.3 | 1.3 | 0.6 | 20 | 20 | 13 | 4

Source: ChEMBL document CHEMBL1772938, “Optimization of 3-(phenylthio)quinolinium compounds against opportunistic fungal pathogens” (Eur J Med Chem, 2011)
